Activity calls are given as the source filed them.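 How the source made its calls, unless noted: active means active in primary screen and both duplicates, each dropping signal beyond three positive-control SD with fluorescence still positive; inactive means the rest.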

This note sets out measurements from PubChem BioAssay.

Chain of Short transient receptor potential channel 6 (Mus musculus) (Q61143 whole entry, looked up): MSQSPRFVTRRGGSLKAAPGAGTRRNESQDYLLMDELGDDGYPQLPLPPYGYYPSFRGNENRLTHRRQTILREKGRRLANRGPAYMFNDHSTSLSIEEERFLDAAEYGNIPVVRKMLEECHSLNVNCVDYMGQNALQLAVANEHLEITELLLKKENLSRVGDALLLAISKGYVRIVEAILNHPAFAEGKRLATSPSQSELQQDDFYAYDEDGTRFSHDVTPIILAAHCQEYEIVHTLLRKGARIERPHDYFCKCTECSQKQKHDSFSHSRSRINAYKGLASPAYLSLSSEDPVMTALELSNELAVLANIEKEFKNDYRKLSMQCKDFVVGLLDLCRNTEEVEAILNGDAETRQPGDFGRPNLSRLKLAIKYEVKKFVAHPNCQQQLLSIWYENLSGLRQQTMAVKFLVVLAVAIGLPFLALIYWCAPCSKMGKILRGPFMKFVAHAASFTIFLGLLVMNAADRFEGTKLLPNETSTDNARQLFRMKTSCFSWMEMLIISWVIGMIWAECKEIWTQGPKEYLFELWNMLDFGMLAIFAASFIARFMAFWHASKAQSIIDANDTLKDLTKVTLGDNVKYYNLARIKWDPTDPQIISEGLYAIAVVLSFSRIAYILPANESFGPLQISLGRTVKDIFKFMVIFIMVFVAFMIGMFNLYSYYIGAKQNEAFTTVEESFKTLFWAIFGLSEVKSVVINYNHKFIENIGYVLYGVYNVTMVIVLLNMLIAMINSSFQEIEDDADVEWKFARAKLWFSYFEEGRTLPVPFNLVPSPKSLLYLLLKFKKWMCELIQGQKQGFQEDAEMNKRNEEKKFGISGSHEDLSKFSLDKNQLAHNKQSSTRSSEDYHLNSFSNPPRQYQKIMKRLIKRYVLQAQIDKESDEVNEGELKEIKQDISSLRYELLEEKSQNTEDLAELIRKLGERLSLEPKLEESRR

One test has as its target Short transient receptor potential channel 6 (Mus musculus) (UniProt Q61143). Briefly: TRPC6 blockade by TRPC4 inhibitor hits – cell-based, HEK293, membrane potential dye, duplicate, selectivity assay for TRPC4 inhibitor project, confirmation (AID 434948). The conditions noted are these: HEK293 TRPC6, membrane potential dye fluorescence, at 10 µM, stimulated with maximal-effect acetylcholine; hits give high values. The procedure, abridged: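 Reagent: acetylcholine at maximal (ECmax) concentration, added after compound; system: HEK293 cells expressing mouse TRPC6 channel; read-out basis: control-normalized integrated fluorescence ratio; replicates: duplicate testing; times: 45 min RT dye load, 110 s compound, 110 s agonist read; signal: membrane potential dye fluorescence, kinetic read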
Consider `Fc1ccc(-c2nnc(CN3CCN(c4ncc(C(F)(F)F)cc4Cl)CC3)o2)cc1`, for which the call was inactive.

Turning to `CCN1CCN(c2ccc(S(=O)(=O)N3CCCCC3)cc2NC(=O)COc2ccccc2)CC1`, the compound was classed as inactive.

In the case of `CC1CC(C)CN(CCCNC(=O)c2nn(C)c3c2CS(=O)(=O)c2ccccc2-3)C1` (stereo not drawn), the compound was called inactive.

`Cc1ccc(/C=N\NC(=O)C2COc3cc4ccccc4cc3O2)o1` (stereo not drawn): the compound was classed as inactive.

Take `Cc1cccc(C)c1OCC(O)CN` (stereo not drawn): the compound was called inactive.

Turning to `CCn1cc(CN2CCCC(C(=O)Nc3ccc(-c4nc5ccccc5[nH]4)cc3)C2)c(C)n1` (stereo not drawn), the compound was called inactive.

In the case of `CC(C)(C)c1cc(Cl)ccc1OCCn1ccnc1`, the compound was called inactive.

For `CC(C)c1ccc(NC(=S)N(C)CCc2ccccn2)cc1`, the compound was classed as inactive.

On to `CCCC(=O)NC(C)C(c1cccs1)N1CCN(c2ccccc2)CC1` (stereo not drawn), for which the result was inactive.

Take `Cc1ccc2oc(=O)c3cnn(CC(=O)NC4CCN(Cc5ccccc5)CC4)c3c2c1`: the call was inactive.

For the compound `O=C(CCc1ccccc1)NNC(=S)NC(=O)c1ccc(Cl)cc1`, the outcome was inactive.

In the case of `C=CCn1c(CCNC(=O)c2ccco2)nc2ccccc21`, the compound was called inactive.

Regarding `Cc1sc2nc(CSc3ccccc3)nc(NCCN(C)C)c2c1C`, the compound was called inactive.

For the compound `O=C(CNS(=O)(=O)c1ccc2ccccc2c1)NCCc1ccccn1`, the outcome was inactive.

Take `COc1ccc(-c2cc(C#N)nc(N3CCNCC3)n2)cc1`: the outcome was inactive.

Turning to `Cc1ccc(C)c(OCCCCn2ccnc2)c1`, the compound was classed as inactive.

On to `CCCN(CCC)CCNC(=S)Nc1ccc2nc3n(c(=O)c2c1)CCCCC3`, for which the call was inactive.

Consider `Cc1cccc(NC(=S)NCC(c2cccnc2)N(C)C)c1` (stereo not drawn), for which the compound was classed as inactive.

On to `COc1ccc(/C=C/CN2CCCC(C(=O)c3ccc(OC)c(F)c3)C2)cc1` (stereo not drawn), for which the call was inactive.

As for `Cc1sc2ncnc(NC3CCN(Cc4ccccc4)CC3)c2c1C`, the result was inactive.

With `CCCCN(CC)CCNC(=O)c1cc2c(C)nc3ccccc3c2o1`, the compound was called inactive.

As for `O=C(NCCc1ccccn1)c1ccc(OC2CCN(CCc3ccccc3)CC2)cc1`, the compound was classed as inactive.

For `Cc1ccccc1NC(=S)NCCc1ccccn1`, the compound was called inactive.

As to `NCCCn1c(C(=O)c2cc(Cl)c(N)c(Cl)c2)c2ccccc2[n+]1[O-]`, the outcome was inactive.

Take `COc1ccc(-c2nn(-c3ccccc3)cc2CNCc2cccnc2)c(F)c1`: the result was inactive.

As to `Cc1onc(-c2ccccc2)c1C(=O)NC(=S)NNC(=O)c1ccco1`, the compound was called inactive.

With `COc1ccc(C(CNC(=O)c2ccc(S(=O)(=O)N(C)C)cc2)N(C)C)cc1` (stereo not drawn), the result was inactive.

Take `CCN1C(=O)c2cccc3c(S(=O)(=O)Nc4ccccc4OC)ccc1c23`: the compound was called inactive.

`CCOC(=O)C1CCCN(C(c2ccccn2)c2c(C)[nH]c3ccccc23)C1` (stereo not drawn): the compound was classed as inactive.

Take `COC(=O)c1ccccc1N=Nc1c(N)[nH][nH]c1=O`: the compound was classed as inactive.

`COc1ccc(C(CNCC(=O)Nc2ccccc2F)N(C)C)cc1` (stereo not drawn): the compound was called inactive.

In the case of `CCOC(=O)C1(CCOc2ccccc2)CCN(Cc2cnc(C)s2)CC1`, the call was inactive.

As for `O=C(c1sc2ccccc2c1Cl)N(Cc1ccco1)C1CCS(=O)(=O)C1` (stereo not drawn), the compound was classed as inactive.

For the compound `CCCCN(C)CCCNC(=O)CN1N=C(c2ccc(Cl)cc2)CCC1=O`, the compound was classed as inactive.

Consider `CN(C)CCCN(C(=O)c1ccc(C(=O)c2ccccc2)cc1)c1nc2ccc(F)cc2s1`, for which the result was inactive.

Turning to `CN(CCc1nc2ccc(Cl)cc2[nH]1)Cc1nc(CC2CC2)no1`, the call was inactive.

For `Fc1ccc(C(c2nnnn2Cc2cccs2)N2CCN(C3CCCCC3)CC2)cc1` (stereo not drawn), the result was inactive.

With `COc1ccc(C2Nc3ccccc3C(=O)N2Cc2ccco2)cc1COc1ccc(NC(C)=O)cc1` (stereo not drawn), the compound was classed as inactive.

Take `O=C(NCCCN1CCN(CCCNC(=O)c2ccc3c(c2)OCO3)CC1)c1ccc2c(c1)OCO2`: the compound was classed as inactive.

The target is the same in the next test. Briefly: TRPC6 opening by TRPC4 activator hits – cell-based, HEK293, membrane potential dye, duplicate, selectivity assay for TRPC4 activator project, confirmation (AID 434950;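 active means membrane potential signal rise above negative control mean plus 3 SD in both duplicates, also active in the earlier TRPC4 screen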;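 on activation: 0% = buffer only wells and 100% = acetylcholine maximal-effect wells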). The conditions noted are these: HEK293 TRPC6, membrane potential fluorescence, at 10 µM; activation: hits give high values; outcome: activation.
For the compound `Fc1ccc(-c2nnc(CN3CCN(c4ncc(C(F)(F)F)cc4Cl)CC3)o2)cc1`, the activation was 35.5% (active).

On to `CCN1CCN(c2ccc(S(=O)(=O)N3CCCCC3)cc2NC(=O)COc2ccccc2)CC1`, for which the compound was classed as inactive.

For `CC1CC(C)CN(CCCNC(=O)c2nn(C)c3c2CS(=O)(=O)c2ccccc2-3)C1` (stereo not drawn), the activation is 40.5% (active).

On to `Cc1ccc(/C=N\NC(=O)C2COc3cc4ccccc4cc3O2)o1` (stereo not drawn), for which the activation was 27% (active).

Take `Cc1cccc(C)c1OCC(O)CN` (stereo not drawn): the activation was 30.5% (active).

Turning to `CCn1cc(CN2CCCC(C(=O)Nc3ccc(-c4nc5ccccc5[nH]4)cc3)C2)c(C)n1` (stereo not drawn), the activation is 52% (active).

For `CC(C)(C)c1cc(Cl)ccc1OCCn1ccnc1`, the call was inactive.

Consider `CC(C)c1ccc(NC(=S)N(C)CCc2ccccn2)cc1`, for which the call was inactive.

For `CCCC(=O)NC(C)C(c1cccs1)N1CCN(c2ccccc2)CC1` (stereo not drawn), the activation was 38.5% (active).

Consider `Cc1ccc2oc(=O)c3cnn(CC(=O)NC4CCN(Cc5ccccc5)CC4)c3c2c1`, for which the compound was called inactive.

As for `O=C(CCc1ccccc1)NNC(=S)NC(=O)c1ccc(Cl)cc1`, the activation is 30% (active).

For the compound `C=CCn1c(CCNC(=O)c2ccco2)nc2ccccc21`, the call was inactive.

In the case of `Cc1sc2nc(CSc3ccccc3)nc(NCCN(C)C)c2c1C`, the result was inactive.

As to `O=C(CNS(=O)(=O)c1ccc2ccccc2c1)NCCc1ccccn1`, the compound was classed as inactive.

Consider `COc1ccc(-c2cc(C#N)nc(N3CCNCC3)n2)cc1`, for which the call was inactive.

`Cc1ccc(C)c(OCCCCn2ccnc2)c1`: the activation is 58.5% (active).

In the case of `CCCN(CCC)CCNC(=S)Nc1ccc2nc3n(c(=O)c2c1)CCCCC3`, the activation is 47% (active).

For `Cc1cccc(NC(=S)NCC(c2cccnc2)N(C)C)c1` (stereo not drawn), the activation is 33.5% (active).

On to `COc1ccc(/C=C/CN2CCCC(C(=O)c3ccc(OC)c(F)c3)C2)cc1` (stereo not drawn), for which the activation is 33% (active).

As to `Cc1sc2ncnc(NC3CCN(Cc4ccccc4)CC3)c2c1C`, the outcome was inactive.

Turning to `CCCCN(CC)CCNC(=O)c1cc2c(C)nc3ccccc3c2o1`, the compound was called inactive.

As for `O=C(NCCc1ccccn1)c1ccc(OC2CCN(CCc3ccccc3)CC2)cc1`, the activation was 44.5% (active).

Consider `Cc1ccccc1NC(=S)NCCc1ccccn1`, for which the compound was called inactive.

With `NCCCn1c(C(=O)c2cc(Cl)c(N)c(Cl)c2)c2ccccc2[n+]1[O-]`, the compound was called inactive.

With `COc1ccc(-c2nn(-c3ccccc3)cc2CNCc2cccnc2)c(F)c1`, the compound was classed as inactive.

With `Cc1onc(-c2ccccc2)c1C(=O)NC(=S)NNC(=O)c1ccco1`, the activation was 30.5% (active).

Turning to `COc1ccc(C(CNC(=O)c2ccc(S(=O)(=O)N(C)C)cc2)N(C)C)cc1` (stereo not drawn), the activation was 29% (active).

For `CCN1C(=O)c2cccc3c(S(=O)(=O)Nc4ccccc4OC)ccc1c23`, the compound was classed as inactive.

Regarding `CCOC(=O)C1CCCN(C(c2ccccn2)c2c(C)[nH]c3ccccc23)C1` (stereo not drawn), the activation was 31% (active).

For `COC(=O)c1ccccc1N=Nc1c(N)[nH][nH]c1=O`, the call was inactive.

`COc1ccc(C(CNCC(=O)Nc2ccccc2F)N(C)C)cc1` (stereo not drawn): the activation was 59% (active).

As to `CCOC(=O)C1(CCOc2ccccc2)CCN(Cc2cnc(C)s2)CC1`, the activation was 59.5% (active).

For the compound `O=C(c1sc2ccccc2c1Cl)N(Cc1ccco1)C1CCS(=O)(=O)C1` (stereo not drawn), the activation was 57.5% (active).

As to `CCCCN(C)CCCNC(=O)CN1N=C(c2ccc(Cl)cc2)CCC1=O`, the activation is 30% (active).

`CN(C)CCCN(C(=O)c1ccc(C(=O)c2ccccc2)cc1)c1nc2ccc(F)cc2s1`: the compound was classed as inactive.

Regarding `CN(CCc1nc2ccc(Cl)cc2[nH]1)Cc1nc(CC2CC2)no1`, the compound was called inactive.

As to `Fc1ccc(C(c2nnnn2Cc2cccs2)N2CCN(C3CCCCC3)CC2)cc1` (stereo not drawn), the activation was 60.5% (active).

Turning to `COc1ccc(C2Nc3ccccc3C(=O)N2Cc2ccco2)cc1COc1ccc(NC(C)=O)cc1` (stereo not drawn), the activation is 29% (active).

`O=C(NCCCN1CCN(CCCNC(=O)c2ccc3c(c2)OCO3)CC1)c1ccc2c(c1)OCO2`: the outcome was inactive.
